Measurements reported in ChEMBL document CHEMBL4024747, “Design, Synthesis, and Biological Activities of Vibsanin B Derivatives: A New Class of HSP90 C-Terminal Inhibitors” (J Med Chem, 2017).
Calls of active or inactive are those of the source. The calls are words filed in the database; no cut-off is given here.

Columns and labels:
[1] = system: MCF7; assay: Antiproliferative activity against human MCF7 cells assessed as reduction in cell viability after 48 hrs by MTT assay; assay type: functional, cell-based; settings: MCF7, 48 h
[2] = system: SMMC-7721; assay: Antiproliferative activity against human SMMC7721 cells assessed as reduction in cell viability after 48 hrs by MTT assay; assay type: functional, cell-based; settings: SMMC-7721, 48 h
[3] = system: A549; assay: Antiproliferative activity against human A549 cells assessed as reduction in cell viability after 48 hrs by MTT assay; assay type: functional, cell-based; settings: A549, 48 h
[4] = system: HL-60; assay: Antiproliferative activity against human HL60 cells assessed as reduction in cell viability after 48 hrs by MTT assay; assay type: functional, cell-based; settings: HL-60, 48 h
[5] = system: SW480; assay: Antiproliferative activity against human SW480 cells assessed as reduction in cell viability after 48 hrs by MTT assay; assay type: functional, cell-based; settings: SW480, 48 h
[6] = species on record: Oryctolagus cuniculus; assay: Inhibition of HSP90 in rabbit reticulocyte lysate assessed as decrease in HSP90-dependant refolding of firefly luciferase at 10 uM after 30 mins by luciferase gene based assay
Method in brief: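 Firefly luciferase heat-denatured at 41 °C for 10 min, then added with rabbit reticulocyte lysate to compounds at 10 μM. Renaturation at room temperature for 3 h; luciferin substrate added and luminescence read. Refolding expressed relative to DMSO; novobiocin at 500 μM as reference. Three independent experiments.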

[7] = Stability of compound in pH 7.4 PBS at 37 degreeC after 12 hrs by HPLC analysis; assay type: physicochemical; settings: buffer, pH 7.4, 12 h
Method in brief: (§1)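 Solution stability determined by HPLC after incubation in PBS pH 7.4 at 37 °C for 12 h.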

[8] = biological target: Luciferin 4-monooxygenase (Photinus pyralis) (UniProt P08659); assay: Inhibition of firefly luciferase activity using luciferin substrate at 10 uM after 30 mins by luminescence assay
Sequence of Luciferin 4-monooxygenase (Photinus pyralis) (P08659 whole entry, the tested form may be a part): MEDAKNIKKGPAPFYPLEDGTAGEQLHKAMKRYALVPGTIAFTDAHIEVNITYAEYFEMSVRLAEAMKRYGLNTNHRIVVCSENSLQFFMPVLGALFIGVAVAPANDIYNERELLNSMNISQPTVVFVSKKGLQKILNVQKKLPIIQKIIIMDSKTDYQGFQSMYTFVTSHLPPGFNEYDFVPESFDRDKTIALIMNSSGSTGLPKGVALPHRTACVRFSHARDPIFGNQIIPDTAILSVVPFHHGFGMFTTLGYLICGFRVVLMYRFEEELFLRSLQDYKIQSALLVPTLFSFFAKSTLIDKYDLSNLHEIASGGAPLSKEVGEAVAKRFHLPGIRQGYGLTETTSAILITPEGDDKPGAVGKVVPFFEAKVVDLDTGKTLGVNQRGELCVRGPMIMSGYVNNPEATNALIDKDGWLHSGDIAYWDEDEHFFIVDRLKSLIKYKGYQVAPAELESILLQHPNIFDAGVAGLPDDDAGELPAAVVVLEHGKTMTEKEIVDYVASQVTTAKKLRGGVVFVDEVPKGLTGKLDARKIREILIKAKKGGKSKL

[9] = biological target: Heat shock protein HSP 90-beta (Homo sapiens) (UniProt P08238); assay: Inhibition of recombinant human Biotin-labeled N-terminal His/Avi-tagged HSP90beta C-terminal domain (527 to 724 residues) expressed in Escherichia coli interaction with GST-tagged Cyp40 at 1 to 100 uM after 30 mins by Alphascreen assay
Sequence of Heat shock protein HSP 90-beta (Homo sapiens) (P08238 whole entry, the tested form may be a part): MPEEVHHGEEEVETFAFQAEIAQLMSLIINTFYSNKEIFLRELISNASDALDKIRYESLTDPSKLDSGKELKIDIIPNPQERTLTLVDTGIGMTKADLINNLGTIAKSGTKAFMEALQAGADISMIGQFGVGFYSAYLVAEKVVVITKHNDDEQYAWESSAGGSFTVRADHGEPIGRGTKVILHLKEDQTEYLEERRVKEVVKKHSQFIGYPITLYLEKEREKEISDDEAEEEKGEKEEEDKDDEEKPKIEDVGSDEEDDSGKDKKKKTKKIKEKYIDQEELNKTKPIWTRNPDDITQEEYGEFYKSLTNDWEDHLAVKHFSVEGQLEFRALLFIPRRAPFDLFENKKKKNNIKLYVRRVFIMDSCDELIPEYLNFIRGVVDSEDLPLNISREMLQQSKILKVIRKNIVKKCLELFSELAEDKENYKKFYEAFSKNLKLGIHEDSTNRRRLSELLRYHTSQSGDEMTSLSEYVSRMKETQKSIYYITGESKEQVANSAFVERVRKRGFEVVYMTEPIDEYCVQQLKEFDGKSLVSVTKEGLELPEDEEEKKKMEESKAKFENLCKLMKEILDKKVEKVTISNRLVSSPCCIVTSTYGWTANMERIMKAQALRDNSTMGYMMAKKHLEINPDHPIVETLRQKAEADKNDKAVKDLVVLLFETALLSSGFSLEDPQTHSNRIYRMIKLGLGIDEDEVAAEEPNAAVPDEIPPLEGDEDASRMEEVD
Method in brief: (§2)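 AlphaScreen assay: biotin-labelled HSP90β C-terminus (aa 527–724) mixed with GST-Cyp40 and compound (1–100 μM; novobiocin 500 μM) for 30 min at room temperature. Glutathione acceptor beads added for 30 min, then streptavidin donor beads for 10 min. Excitation at 680 nm, emission read at 520–620 nm; percent activity calculated against enzyme and background wells.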

[10] = biological target: Heat shock protein HSP 90-beta (Homo sapiens) (UniProt P08238); assay: Inhibition of recombinant human Biotin-labeled N-terminal His/Avi-tagged HSP90beta C-terminal domain (527 to 724 residues) expressed in Escherichia coli interaction with GST-tagged Cyp40 at 500 uM after 30 mins by Alphascreen assay; method in brief: as §2
[11] = biological target: Heat shock protein HSP 90-beta (Homo sapiens) (UniProt P08238); assay: Binding affinity to human FLAG-tagged HSP90beta C-terminal domain expressed in human 293T cells at 30 uM by Western blot analysis; assay type: cell-based
Method in brief: (§3)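 Flag-tagged full-length HSP90β and its NTD, MD and CTD constructs expressed by transfection in 293T cells; lysates incubated with 30 μM biotin-ViB, captured on streptavidin-agarose beads, bound protein detected by Western blot.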

[12] = biological target: Heat shock protein HSP 90-beta (Homo sapiens) (UniProt P08238); assay: Binding affinity to human FLAG-tagged HSP90beta middle domain expressed in human 293T cells at 30 uM by Western blot analysis; assay type: cell-based; method in brief: as §3
[13] = biological target: Heat shock protein HSP 90-beta (Homo sapiens) (UniProt P08238); assay: Binding affinity to human FLAG-tagged HSP90beta N-terminal domain expressed in human 293T cells at 30 uM by Western blot analysis; assay type: cell-based; method in brief: as §3
[14] = biological target: Heat shock protein HSP 90-beta (Homo sapiens) (UniProt P08238); assay: Binding affinity to human recombinant His-tagged HSP90beta-CTD expressed in Escherichia coli BL21(DE3) at 80 uM after 2 hrs in presence of 18-fluro vibsanin B by Western blot analysis
[15] = biological target: Heat shock protein HSP 90-beta (Homo sapiens) (UniProt P08238); assay: Binding affinity to human recombinant His-tagged HSP90beta-CTD expressed in Escherichia coli BL21(DE3) at 80 uM after 2 hrs in presence of vibsanin B by Western blot analysis
[16] = biological target: Heat shock protein HSP 90-beta (Homo sapiens) (UniProt P08238); assay: Binding affinity to human recombinant His-tagged HSP90beta-CTD expressed in Escherichia coli BL21(DE3) at 80 uM after 2 hrs by Western blot analysis
[17] = biological target: Heat shock protein HSP 90-beta (Homo sapiens) (UniProt P08238); assay: Binding affinity to human recombinant His-tagged HSP90beta-CTD expressed in Escherichia coli BL21(DE3) at 80 uM after 2 hrs in presence of ViB-4-OH by Western blot analysis
[18] = system: MDA-MB-468; assay: Antiproliferative activity against human MDA-MB-468 cells assessed as reduction in cell viability after 48 hrs by MTT assay; assay type: functional, cell-based; settings: MDA-MB-468, 48 h
[19] = system: SK-BR-3; assay: Antiproliferative activity against human SKBR3 cells assessed as reduction in cell viability after 48 hrs by MTT assay; assay type: functional, cell-based; settings: SK-BR-3, 48 h
[20] = system: HepG2; assay: Antiproliferative activity against human HepG2 cells assessed as reduction in cell viability after 48 hrs by MTT assay; assay type: functional, cell-based; settings: HepG2, 48 h
[21] = system: AGS; assay: Antiproliferative activity against human AGS cells assessed as reduction in cell viability after 48 hrs by MTT assay; assay type: functional, cell-based
[22] = system: Huh-7; assay: Antiproliferative activity against human HuH7 cells assessed as reduction in cell viability after 48 hrs by MTT assay; assay type: functional, cell-based; settings: Huh-7, 48 h
[23] = system: HeLa; assay: Antiproliferative activity against human HeLa cells assessed as reduction in cell viability after 48 hrs by MTT assay; assay type: functional, cell-based
[24] = system: BT-474; assay: Antiproliferative activity against human BT474 cells assessed as reduction in cell viability after 48 hrs by MTT assay; assay type: functional, cell-based; settings: BT-474, 48 h
[25] = system: BEAS-2B; assay: Cytotoxicity against human BEAS2B cells assessed as reduction in cell viability after 48 hrs by MTT assay; assay type: cell-based
[26] = species on record: Danio rerio; assay: Toxicity in 3 days post fertilized zebrafish embryo assessed as changes in embryonic phenotypes at 4 to 16 uM after 12 hrs; settings: in vivo
[27] = biological target: Heat shock protein HSP 90-alpha (Homo sapiens) (UniProt P07900); assay: Inhibition of FITC-geldanamycin binding to human FLAG-tagged HSP90alpha N-terminal domain
[28] = biological target: Heat shock protein HSP 90-beta (Homo sapiens) (UniProt P08238); assay: Inhibition of FITC-geldanamycin binding to human FLAG-tagged HSP90beta N-terminal domain
[29] = Half life of compound in toluene at 110 degreeC by HPLC analysis; assay type: physicochemical
Method in brief: (§4)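 Thermostability in toluene at 110 °C or 60 °C followed by HPLC; half-life estimated.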

[30] = Drug metabolism in deionized water assessed as compound decomposition at 100 degreeC after 10 mins by HPLC analysis relative to control; assay type: physicochemical; settings: read-out: Drug metabolism
Method in brief: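 Thermostability determined by HPLC after heating in deionized water at 100 °C for 10 min; decomposition recorded in percent.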

[31] = Stability of compound in boiling ethyl alcohol by HPLC analysis; assay type: physicochemical
[32] = Half life of compound in toluene at 60 degreeC by HPLC analysis; assay type: physicochemical; method in brief: as §4
[33] = Drug degradation in pH 7.4 PBS at 37 degreeC after 12 hrs by HPLC analysis relative to control; method in brief: as §1

Compound	IC50 [1]	IC50 [2]	IC50 [3]	IC50 [4]	IC50 [5]	inhibition [6]	inhibition [8]	also measured
C=C1/C=C/C(=O)/C(CO)=C\C[C@](C)(CCC=C(C)C)/C=C/[C@H]1OC(=O)C=C(C)C	2750 nM	4300 nM	3090 nM	2810 nM	2970 nM	Active	inactive	Stability [7]: Stable
CO[C@@H]1[C@@H](OC(N)=O)[C@@H](O)[C@H](Oc2ccc3c(O)c(NC(=O)c4ccc(O)c(CC=C(C)C)c4)c(=O)oc3c2C)OC1(C)C								inhibition [9]: Active; inhibition [10]: Active
CC(C)=CCC[C@]1(C)/C=C/[C@@H](OC(=O)C=C(C)C)[C@](C)(O)/C=C/C(=O)/C(CCl)=C\C1	610 nM	840 nM	150 nM	160 nM	390 nM	Active	inactive	
CC(C)=CCC[C@]1(C)/C=C/[C@@H](OC(=O)C=C(C)C)[C@](C)(O)/C=C/C(=O)/C(COC(=O)CNCc2cn(CCOCCOCCOC(=O)CCCC[C@@H]3SC[C@@H]4NC(=O)N[C@@H]43)nn2)=C\C1								Activity [11]: Active; Activity [12]: Active; Activity [13]: inactive; Activity [14]: inactive; Activity [15]: inactive; Activity [16]: Active; Activity [17]: Active
CC(=O)O[C@]1(C)/C=C/C(=O)/C(CO)=C\C[C@](C)(CCC=C(C)C)/C=C/[C@H]1OC(=O)C=C(C)C	2320 nM	3080 nM	3150 nM	2370 nM	2010 nM	< 50%	inactive	Stability [7]: Stable
CC(C)=CCC[C@]1(C)/C=C/[C@@H](OC(=O)C=C(C)C)[C@](C)(O)/C=C/C(=O)/C(CF)=C\C1	240 nM	140 to 620 nM	140 to 620 nM	140 to 620 nM	140 to 620 nM	Active	inactive	IC50 [18]: 310 nM; IC50 [19]: 0.33 µM; IC50 [20]: 0.86 µM; IC50 [21]: 0.74 µM; IC50 [22]: 540 nM; IC50 [23]: 880 nM; IC50 [24]: 940 nM; IC50 [25]: 770 nM; Activity [26]: Toxic
CC(C)=CCC[C@]1(C)/C=C/[C@@H](OC(=O)C=C(C)C)[C@](C)(O)/C=C/C(=O)/C(CO)=C\C1 [VIBSANIN B]	2850 nM	3250 nM	3460 nM	2640 nM	2650 nM	Active	inactive	IC50 [19]: 9.19 µM; inhibition [27]: inactive; inhibition [28]: inactive; IC50 [20]: 19.1 µM; IC50 [21]: 9.68 µM; IC50 [23]: 2480 nM; IC50 [24]: 4550 nM; Activity [26]: Toxic; half-life [29]: 5 min; degraded at 10 min [30]: 2.8%; Stability [31]: Stable; half-life [32]: 9 min; Drug degradation [33]: 4.92%
CC(C)=CCC[C@]1(C)/C=C/[C@@H](OC(=O)C=C(C)C)[C@](C)(O)/C=C/C(=O)/C(CN2CCCC2)=C\C1	220 nM	140 nM	180 nM	160 nM	310 nM	< 50%	inactive	
